Active and inactive are the calls of the source. The calls are words filed in the database; no cut-off is given here.
How the values were obtained:
[1] = target: T1, Ribosomal protein S6 kinase alpha-1 (Homo sapiens, UniProt Q15418); assay: Inhibition of RSK1 domain 2 in human HeLa cells lysate pre incubated for 15 mins followed by ATP acyl phosphate probe addition and measured after 10 mins by LC-MS/MS analysis; format: subcellular
[2] = target: IKK epsilon/TBK1 (Homo sapiens) (UniProt Q14164+Q9UHD2); assay: Inhibition of IKKE/TBK1 in human HeLa cells lysate at 2 uM pre incubated for 15 mins followed by ADP acyl phosphate probe addition and measured after 10 mins by LC-MS/MS analysis relative to control; format: subcellular; details: time 25.0 min
[3] = target: Tyrosine-protein kinase Fyn (Homo sapiens, UniProt P06241); assay: Inhibition of FYN in human HeLa cells lysate at 10 uM pre incubated for 15 mins followed by ADP acyl phosphate probe addition and measured after 10 mins by LC-MS/MS analysis relative to control; format: subcellular; details: time 25.0 min
[4] = target: Serine/threonine-protein kinase TAO3 (Homo sapiens, UniProt Q9H2K8); assay: Inhibition of TAO3 in human HeLa cells lysate pre incubated for 15 mins followed by ATP acyl phosphate probe addition and measured after 10 mins by LC-MS/MS analysis; format: subcellular
[5] = Toxicity in C57Bl/6 mouse assessed as effect on alanine aminotransferase level at 50 mg/kg, ip for 14 days (reference value: 35 U/L); format: organism-based; details: in vivo, 336 h, time 14 day
[6] = target: Peripheral plasma membrane protein CASK (Homo sapiens) (UniProt O14936); assay: Inhibition of CASK in human HeLa cells lysate at 2 uM pre incubated for 15 mins followed by ADP acyl phosphate probe addition and measured after 10 mins by LC-MS/MS analysis relative to control; format: subcellular; details: time 25.0 min
In short: (§1)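 KiNativ profiling in HeLa lysate (5 mg/mL total protein). Lysate incubated 15 min with inhibitor at 50, 10, 2, 0.8 or 0 μM. ATP or ADP acylphosphate probe then added (5 μM final) and reacted 10 min. Reaction stopped with urea and analysed by targeted MS, using up to four fragment ions per kinase peptide-probe conjugate. % inhibition taken against untreated lysate. Run in duplicate.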

[7] = test system: Lewis lung carcinoma; assay: Antitumor activity against mouse LL2 cells allografted in C57Bl/6 mouse assessed as decrease in BrdU incorporation in cell nuclei in tumor at 50 mg/kg, ip by fluorescence microscopic analysis; format: functional, organism-based
In short: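 HeLa or LL/2 tumor sections from treated and control xenograft mice were stained with anti-BrdU antibody and DAPI and imaged by fluorescence microscopy. n = 6 mice, 9 slices.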

[8] = target: STE20-like serine/threonine-protein kinase (Homo sapiens, UniProt Q9H2G2); assay: Inhibition of SLK in human HeLa cells lysate at 50 uM pre incubated for 15 mins followed by ATP acyl phosphate probe addition and measured after 10 mins by LC-MS/MS analysis relative to control; format: subcellular; details: time 25.0 min
[9] = target: Mitogen-activated protein kinase 14 (Homo sapiens, UniProt Q16539); assay: Inhibition of P38a in human HeLa cells lysate pre incubated for 15 mins followed by ATP acyl phosphate probe addition and measured after 10 mins by LC-MS/MS analysis; format: subcellular
[10] = Inhibition of PCTAIRE2/3 in human HeLa cells lysate at 50 uM pre incubated for 15 mins followed by ADP acyl phosphate probe addition and measured after 10 mins by LC-MS/MS analysis relative to control; details: 25 min, condition cancer
[11] = Inhibition of MAP3K5/MAP3K6/MAP3K15 in human HeLa cells lysate at 50 uM pre incubated for 15 mins followed by ATP acyl phosphate probe addition and measured after 10 mins by LC-MS/MS analysis relative to control; details: 25 min, condition cancer
[12] = target: T2, Non-receptor tyrosine-protein kinase TNK1 (Homo sapiens) (UniProt Q13470); assay: Inhibition of TNK1 in human HeLa cells lysate at 2 uM pre incubated for 15 mins followed by ADP acyl phosphate probe addition and measured after 10 mins by LC-MS/MS analysis relative to control; format: subcellular; details: time 25.0 min
T2 sequence (whole entry): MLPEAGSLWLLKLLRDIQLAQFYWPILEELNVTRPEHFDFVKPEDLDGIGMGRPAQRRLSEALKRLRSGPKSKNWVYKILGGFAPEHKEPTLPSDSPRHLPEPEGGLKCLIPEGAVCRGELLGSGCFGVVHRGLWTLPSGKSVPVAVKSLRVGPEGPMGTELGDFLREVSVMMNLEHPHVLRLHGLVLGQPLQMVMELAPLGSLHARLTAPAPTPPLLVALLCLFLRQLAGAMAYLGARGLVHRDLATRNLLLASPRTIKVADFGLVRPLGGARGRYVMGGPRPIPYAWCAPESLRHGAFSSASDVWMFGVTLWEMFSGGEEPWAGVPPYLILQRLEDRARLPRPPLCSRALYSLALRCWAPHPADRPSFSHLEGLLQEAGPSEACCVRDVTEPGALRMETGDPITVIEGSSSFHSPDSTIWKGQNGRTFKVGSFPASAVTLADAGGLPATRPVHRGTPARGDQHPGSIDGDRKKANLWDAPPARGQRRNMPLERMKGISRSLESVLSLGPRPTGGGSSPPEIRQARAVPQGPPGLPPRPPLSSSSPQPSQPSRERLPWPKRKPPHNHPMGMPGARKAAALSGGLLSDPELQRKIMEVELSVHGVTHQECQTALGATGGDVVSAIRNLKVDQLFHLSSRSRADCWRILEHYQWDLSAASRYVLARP

[13] = target: T1, Ribosomal protein S6 kinase alpha-1; assay: Inhibition of RSK1 domain 2 K2 site in human HeLa cells lysate at 2 uM pre incubated for 15 mins followed by ADP acyl phosphate probe addition and measured after 10 mins by LC-MS/MS analysis relative to control; format: subcellular; details: time 25.0 min
[14] = target: Ephrin type-A receptor 2 (Homo sapiens, UniProt P29317); assay: Inhibition of EphA2 in human HeLa cells lysate at 50 uM pre incubated for 15 mins followed by ATP acyl phosphate probe addition and measured after 10 mins by LC-MS/MS analysis relative to control; format: subcellular; details: time 25.0 min
[15] = target: Calcium/calmodulin-dependent protein kinase type 1D (Homo sapiens, UniProt Q8IU85); assay: Inhibition of CAMK1d in human HeLa cells lysate pre incubated for 15 mins followed by ATP acyl phosphate probe addition and measured after 10 mins by LC-MS/MS analysis; format: subcellular
In short: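 KiNativ-type profiling in HeLa lysate (5 mg/mL total protein). Lysate preincubated 15 min with inhibitor at 50, 10, 2, 0.8 or 0 μM, then ATP or ADP acylphosphate probe added (5 μM final) for 10 min. Reaction stopped with urea and analysed by targeted MS, using up to four fragment ions per kinase peptide-probe conjugate. % inhibition calculated against untreated lysate. Duplicate reactions.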

[16] = target: Cyclin-dependent kinase 15 (Homo sapiens, UniProt Q96Q40); assay: Inhibition of PFTAIRE2 in human HeLa cells lysate pre incubated for 15 mins followed by ADP acyl phosphate probe addition and measured after 10 mins by LC-MS/MS analysis; format: subcellular
[17] = target: Cyclin-dependent kinase 2 (Homo sapiens, UniProt P24941); assay: Inhibition of CDK2 in human HeLa cells lysate at 10 uM pre incubated for 15 mins followed by ATP acyl phosphate probe addition and measured after 10 mins by LC-MS/MS analysis relative to control; format: subcellular; details: time 25.0 min; in short: as §1
[18] = target: Cyclin-dependent kinase 13 (Homo sapiens, UniProt Q14004); assay: Inhibition of CHED in human HeLa cells lysate pre incubated for 15 mins followed by ATP acyl phosphate probe addition and measured after 10 mins by LC-MS/MS analysis; format: subcellular; in short: as §1
Chain of Cyclin-dependent kinase 13 (Q14004 whole entry): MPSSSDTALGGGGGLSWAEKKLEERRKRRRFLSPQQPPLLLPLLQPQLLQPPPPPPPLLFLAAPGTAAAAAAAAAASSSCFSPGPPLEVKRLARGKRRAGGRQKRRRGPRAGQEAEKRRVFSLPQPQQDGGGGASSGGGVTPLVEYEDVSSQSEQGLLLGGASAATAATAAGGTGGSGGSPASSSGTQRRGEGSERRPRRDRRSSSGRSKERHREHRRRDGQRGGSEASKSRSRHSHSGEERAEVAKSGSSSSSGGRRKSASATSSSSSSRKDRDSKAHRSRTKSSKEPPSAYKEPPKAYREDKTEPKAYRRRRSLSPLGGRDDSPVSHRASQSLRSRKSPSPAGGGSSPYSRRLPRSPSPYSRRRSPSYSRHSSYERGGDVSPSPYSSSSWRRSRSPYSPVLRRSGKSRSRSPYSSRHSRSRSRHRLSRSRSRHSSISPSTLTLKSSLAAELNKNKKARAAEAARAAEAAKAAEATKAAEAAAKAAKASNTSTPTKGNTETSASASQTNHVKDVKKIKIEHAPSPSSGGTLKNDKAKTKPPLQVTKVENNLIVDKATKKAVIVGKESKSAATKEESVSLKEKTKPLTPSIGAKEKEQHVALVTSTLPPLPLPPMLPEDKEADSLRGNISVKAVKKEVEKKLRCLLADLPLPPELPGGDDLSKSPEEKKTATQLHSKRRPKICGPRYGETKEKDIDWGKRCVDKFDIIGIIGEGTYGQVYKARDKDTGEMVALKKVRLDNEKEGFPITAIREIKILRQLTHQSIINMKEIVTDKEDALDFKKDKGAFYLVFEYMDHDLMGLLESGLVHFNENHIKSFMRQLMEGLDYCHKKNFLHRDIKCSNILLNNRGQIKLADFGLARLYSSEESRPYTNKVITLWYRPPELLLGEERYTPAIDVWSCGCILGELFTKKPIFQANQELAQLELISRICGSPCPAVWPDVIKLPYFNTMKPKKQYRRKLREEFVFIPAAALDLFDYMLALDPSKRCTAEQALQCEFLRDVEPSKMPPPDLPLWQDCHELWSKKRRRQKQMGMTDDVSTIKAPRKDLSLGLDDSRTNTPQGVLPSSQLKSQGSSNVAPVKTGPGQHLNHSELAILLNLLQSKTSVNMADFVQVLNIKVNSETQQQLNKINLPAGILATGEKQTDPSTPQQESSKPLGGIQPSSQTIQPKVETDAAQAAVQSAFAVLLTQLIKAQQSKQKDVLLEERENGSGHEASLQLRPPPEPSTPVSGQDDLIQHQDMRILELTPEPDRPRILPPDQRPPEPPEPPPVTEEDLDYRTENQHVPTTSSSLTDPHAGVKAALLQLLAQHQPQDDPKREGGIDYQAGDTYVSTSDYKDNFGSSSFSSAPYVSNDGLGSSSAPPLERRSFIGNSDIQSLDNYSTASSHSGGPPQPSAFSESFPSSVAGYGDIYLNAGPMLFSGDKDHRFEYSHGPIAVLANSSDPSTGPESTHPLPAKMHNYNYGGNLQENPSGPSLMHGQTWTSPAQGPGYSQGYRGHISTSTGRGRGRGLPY

T1 sequence (Q15418 whole entry, the tested form may be a part): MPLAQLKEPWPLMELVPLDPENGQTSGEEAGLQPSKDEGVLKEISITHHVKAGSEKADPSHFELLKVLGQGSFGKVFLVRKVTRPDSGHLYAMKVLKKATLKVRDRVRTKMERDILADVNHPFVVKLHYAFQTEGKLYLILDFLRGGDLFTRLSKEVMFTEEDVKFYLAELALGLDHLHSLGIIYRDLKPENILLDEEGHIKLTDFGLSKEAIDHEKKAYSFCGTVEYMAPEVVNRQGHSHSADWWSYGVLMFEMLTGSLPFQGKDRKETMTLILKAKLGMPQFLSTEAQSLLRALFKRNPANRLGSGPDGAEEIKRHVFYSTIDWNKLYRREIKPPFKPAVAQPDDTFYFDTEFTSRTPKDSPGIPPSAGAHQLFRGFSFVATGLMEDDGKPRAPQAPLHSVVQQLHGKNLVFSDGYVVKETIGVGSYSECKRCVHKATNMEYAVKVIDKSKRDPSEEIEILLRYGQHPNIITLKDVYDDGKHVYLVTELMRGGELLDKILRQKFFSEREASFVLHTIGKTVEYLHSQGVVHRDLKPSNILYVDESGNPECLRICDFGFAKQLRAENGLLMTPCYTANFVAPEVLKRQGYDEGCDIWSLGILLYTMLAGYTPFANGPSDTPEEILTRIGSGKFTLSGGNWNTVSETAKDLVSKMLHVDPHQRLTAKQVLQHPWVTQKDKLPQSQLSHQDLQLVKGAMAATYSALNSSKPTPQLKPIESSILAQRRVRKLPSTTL
Chain of Calcium/calmodulin-dependent protein kinase type 1D (Q8IU85 whole entry, the tested form may be a part): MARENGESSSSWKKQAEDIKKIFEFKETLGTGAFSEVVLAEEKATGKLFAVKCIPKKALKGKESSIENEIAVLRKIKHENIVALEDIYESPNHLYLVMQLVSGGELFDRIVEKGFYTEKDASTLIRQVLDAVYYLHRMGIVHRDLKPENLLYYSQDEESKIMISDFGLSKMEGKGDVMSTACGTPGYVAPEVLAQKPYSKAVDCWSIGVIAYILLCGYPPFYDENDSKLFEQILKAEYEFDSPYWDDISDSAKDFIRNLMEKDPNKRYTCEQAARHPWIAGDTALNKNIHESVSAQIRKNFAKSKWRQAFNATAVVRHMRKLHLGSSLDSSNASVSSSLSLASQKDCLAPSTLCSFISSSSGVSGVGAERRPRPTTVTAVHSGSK
Chain of Tyrosine-protein kinase Fyn (P06241 2-537 limits assumed): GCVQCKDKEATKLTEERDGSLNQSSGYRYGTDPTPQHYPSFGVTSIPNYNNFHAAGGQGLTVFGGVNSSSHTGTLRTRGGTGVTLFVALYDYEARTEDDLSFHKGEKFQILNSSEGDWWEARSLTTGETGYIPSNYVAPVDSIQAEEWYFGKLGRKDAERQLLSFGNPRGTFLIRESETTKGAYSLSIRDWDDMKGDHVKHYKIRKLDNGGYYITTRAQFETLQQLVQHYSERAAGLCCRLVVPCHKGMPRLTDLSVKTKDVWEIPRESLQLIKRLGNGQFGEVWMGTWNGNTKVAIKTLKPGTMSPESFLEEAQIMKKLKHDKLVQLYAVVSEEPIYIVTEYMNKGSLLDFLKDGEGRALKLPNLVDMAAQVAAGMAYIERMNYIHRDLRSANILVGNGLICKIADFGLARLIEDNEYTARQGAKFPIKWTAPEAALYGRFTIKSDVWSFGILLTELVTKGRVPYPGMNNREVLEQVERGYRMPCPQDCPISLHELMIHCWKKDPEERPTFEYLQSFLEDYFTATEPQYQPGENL
Chain of Cyclin-dependent kinase 15 (Q96Q40 whole entry): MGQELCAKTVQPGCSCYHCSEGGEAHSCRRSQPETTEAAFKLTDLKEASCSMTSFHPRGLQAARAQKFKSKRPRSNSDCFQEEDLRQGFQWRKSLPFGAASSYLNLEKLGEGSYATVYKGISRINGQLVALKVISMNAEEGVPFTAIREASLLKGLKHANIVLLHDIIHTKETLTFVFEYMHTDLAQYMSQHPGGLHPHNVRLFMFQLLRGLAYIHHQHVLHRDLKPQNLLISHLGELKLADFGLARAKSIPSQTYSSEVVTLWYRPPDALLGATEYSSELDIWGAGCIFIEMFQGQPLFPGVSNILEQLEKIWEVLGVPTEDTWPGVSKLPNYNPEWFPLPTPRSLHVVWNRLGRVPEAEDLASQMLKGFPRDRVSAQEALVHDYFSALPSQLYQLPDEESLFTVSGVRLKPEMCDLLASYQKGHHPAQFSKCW
Chain of STE20-like serine/threonine-protein kinase (Q9H2G2 whole entry, looked up): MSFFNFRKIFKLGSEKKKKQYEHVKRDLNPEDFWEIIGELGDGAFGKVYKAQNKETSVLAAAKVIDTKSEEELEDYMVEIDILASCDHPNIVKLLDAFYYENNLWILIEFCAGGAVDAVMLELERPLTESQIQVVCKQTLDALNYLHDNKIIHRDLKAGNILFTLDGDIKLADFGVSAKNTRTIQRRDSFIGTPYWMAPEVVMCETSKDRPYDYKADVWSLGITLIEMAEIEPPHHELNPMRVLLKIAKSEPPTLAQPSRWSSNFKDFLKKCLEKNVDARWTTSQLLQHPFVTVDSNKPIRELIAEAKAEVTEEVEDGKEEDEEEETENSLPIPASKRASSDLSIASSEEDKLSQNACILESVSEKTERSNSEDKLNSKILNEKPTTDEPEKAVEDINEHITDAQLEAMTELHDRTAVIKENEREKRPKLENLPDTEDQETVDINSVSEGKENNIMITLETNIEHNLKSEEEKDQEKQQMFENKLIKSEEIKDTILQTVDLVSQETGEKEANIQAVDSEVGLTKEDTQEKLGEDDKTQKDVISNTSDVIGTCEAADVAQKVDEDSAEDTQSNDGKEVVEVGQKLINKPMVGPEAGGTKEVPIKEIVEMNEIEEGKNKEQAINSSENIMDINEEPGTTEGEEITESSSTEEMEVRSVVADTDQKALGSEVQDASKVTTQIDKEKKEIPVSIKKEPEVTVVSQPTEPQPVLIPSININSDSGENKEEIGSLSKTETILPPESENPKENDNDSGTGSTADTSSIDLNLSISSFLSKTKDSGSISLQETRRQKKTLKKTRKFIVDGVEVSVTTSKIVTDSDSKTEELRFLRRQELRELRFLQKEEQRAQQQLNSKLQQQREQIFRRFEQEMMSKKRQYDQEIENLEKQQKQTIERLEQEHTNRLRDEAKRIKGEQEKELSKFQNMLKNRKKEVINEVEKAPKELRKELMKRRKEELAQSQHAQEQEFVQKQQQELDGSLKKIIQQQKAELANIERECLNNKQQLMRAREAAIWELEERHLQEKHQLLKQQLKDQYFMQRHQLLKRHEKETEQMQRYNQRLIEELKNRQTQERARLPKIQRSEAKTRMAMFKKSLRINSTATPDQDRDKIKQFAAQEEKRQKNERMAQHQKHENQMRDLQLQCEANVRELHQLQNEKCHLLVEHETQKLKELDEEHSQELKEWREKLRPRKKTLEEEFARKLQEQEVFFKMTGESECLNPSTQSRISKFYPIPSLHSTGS

Compound `CCOc1cc(N2CCC(O)CC2)ccc1Nc1ncc2c(n1)N(C)c1ccccc1C(=O)N2C` has an IC50 [1] of 26 µM, an inhibition [2] of -2.6% and an inhibition [3] of 11.9%. For the same compound, the IC50 [4] was over 50 µM, the Activity [5] was 402 U/L and the inhibition [6] was 12.1%. For the same compound, the Activity [7] was “Active”, the inhibition [8] was 5.7% and the IC50 [9] was over 50 µM. For the same compound, the inhibition at 50 µM [10] was -8.7%, the inhibition at 50 µM [11] was 2.5% and the inhibition [12] was 9.2%. It also gave an inhibition [13] of -6.4%, an inhibition [14] of -7.8% and an IC50 [15] of over 50 µM. The IC50 [16] was over 50 µM, the inhibition [17] was 6% and the IC50 [18] was over 50 µM.

From ChEMBL document CHEMBL5661979, “Pharmacological inhibition of BMK1 suppresses tumor growth through promyelocytic leukemia protein” (Cancer Cell, 2010)
